Screens: PubChem, several laboratories
SMARCA2 activ: SMARCA2 function activation, primary screen. 370,000 compounds, 1% hits. MG213 cells, MMTV-luciferase reporter, dexamethasone, overnight. activation, % at 9.1 µM; in the data active = activation above about 7.8%
SR-BI HDL uptake: blocks mouse SR-BI lipid uptake from DiI-HDL. Q61009. ldlA[mSR-BI] CHO cells, DiI-HDL uptake fluorescence, 3 h. inhibition, % at 12.5 µM. 320,000 compounds, 0.96% hits;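 active = mean replicate inhibition of at least 70% and a set share of replicates each scoring 70 or more; inconclusive = meets just one of the two criteria; inactive = fails both criteria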
Target sequence (Q61009 whole entry, looked up): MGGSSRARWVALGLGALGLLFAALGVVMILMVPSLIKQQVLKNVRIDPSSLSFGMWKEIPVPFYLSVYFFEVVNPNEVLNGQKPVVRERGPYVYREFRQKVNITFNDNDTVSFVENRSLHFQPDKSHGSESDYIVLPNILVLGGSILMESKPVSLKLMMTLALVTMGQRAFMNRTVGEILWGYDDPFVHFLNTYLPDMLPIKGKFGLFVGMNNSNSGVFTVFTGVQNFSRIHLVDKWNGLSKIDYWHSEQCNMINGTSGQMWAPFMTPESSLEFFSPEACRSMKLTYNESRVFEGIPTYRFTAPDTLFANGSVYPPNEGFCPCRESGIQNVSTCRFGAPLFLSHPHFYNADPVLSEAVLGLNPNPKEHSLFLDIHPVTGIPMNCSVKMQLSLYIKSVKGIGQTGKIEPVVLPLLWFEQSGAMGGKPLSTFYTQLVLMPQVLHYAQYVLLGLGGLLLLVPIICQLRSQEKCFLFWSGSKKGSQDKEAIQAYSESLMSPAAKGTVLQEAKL
Vif imaging: HIV Vif inhibition | HEK293T cells, Vif self-association by quenched fluorescence, imaging, 24 h | inhibition, % at 7.49 µM | 340,000 compounds, 0.35% hits | AID 602346; in the data active = inhibition above about 50%, passing the limit was not always enough; inconclusive = no clear call, values can overlap the other calls; inactive = below about 31%
H9c2 TAG inh: triacylglycerol accumulation inhibition; H9c2 cells, Nile Red lipid (TAG) fluorescence; cells loaded with 200 µM oleic acid; inhibition, % at 12.5 µM; 230,000 compounds, 0.66% hits; AID 651582;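 active = pattern-corrected inhibition of lipid staining of at least 50% with the nuclear-stain viability signal not falling by more than 50%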
SR-BI uptake up: enhances SR-BI lipid uptake from DiI-HDL; CHO ldlA[mSR-BI] cells, DiI-HDL uptake fluorescence, 3 h; 100 = double the neutral-control signal; 320,000 compounds, 0.096% hits; activation, % at 12.5 µM; AID 504775;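 active = mean replicate activation of at least 60% and every replicate at or above 60%; inconclusive = mean or all-replicate condition met, but not both; inactive = mean below 60% and not all replicates reaching 60%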
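Material – SR-BI-overexpressing, LDLR-lacking CHO cells · Medium – BSA-supplemented, HEPES-buffered Ham's F12, pH 7.4 · Doses – single concentration · Times – compound with DiI-HDL co-incubation, 3 h at 37 °C · Measured by – bottom-read fluorescence, 550/595 nm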
Hits are given with their value; i = inactive; ? = inconclusive; nt = no result given; ! = not confirmed by another sample. In the library only some 2.5% were active in any assay of this set; here they are far more common.

SMILES | SMARCA2 activ | SR-BI HDL uptake | Vif imaging | H9c2 TAG inh | SR-BI uptake up
COc1ccc(C)cc1NC(=O)C1CCN(C(=O)c2ccco2)CC1 | i | nt | 54 | nt | nt
COc1cccc(NC(=O)COc2ccccc2)c1 | 7.8 | i | i | nt | i
N#Cc1c(C(F)(F)F)cc(-c2cccs2)nc1SCc1cccnc1 | i | i | i | nt | i
COc1cc(Nc2cc(C)n(-c3cc(OC)cc(OC)c3)c(=O)c2)cc(OC)c1 | i | nt | nt | nt | nt
CCC(C)CNC(=O)CSc1nnc(-c2cccnc2)n1C1CCCCC1 (stereo unspecified) | i | nt | nt | nt | nt
O=Nc1c(O)n(Cc2cccc(C(F)(F)F)c2)c2ccccc12 | i | i | i | i | i
CCC(=O)c1ccc(OCC(=O)OCC(=O)Nc2cccc(S(=O)(=O)N3CCCC3)c2)cc1 | i | i | i | i | i
CCC1Oc2ccc(C)cc2N(CC(=O)NC2CCCCC2)C1=O (stereo unspecified) | i | 89 | i | nt | i
O=C(Cc1cc(=O)[nH][nH]1)N/N=C/c1ccccc1C(F)(F)F | i | nt | nt | nt | nt
C/C(=N\Nc1cc(C)nc(-c2ccccc2)n1)c1cccc([N+](=O)[O-])c1 | i | 77 | i | i | i
CC(C)(C)c1cc(C(=O)N/N=C/c2ccc(F)cc2)n(-c2ccccc2)n1 | i | i | nt | nt | i
CC(OC(=O)/C(C#N)=C/c1ccc(N(C)C)cc1)C(=O)N(C)c1ccccc1 (stereo unspecified) | i | i | i | i | i
CC1CCN(CCNC(=O)c2ccc3c(=O)n(CCc4ccccc4)c(=O)[nH]c3c2)CC1 | i | nt | nt | nt | nt
Cc1cccc(C(=O)Nc2cccc(C(=O)N/N=C/c3cccc(C)n3)c2)c1 | i | i | i | nt | i
Cc1ccc(C)c(-c2cc(C(=O)Nc3cccnc3)c3ccccc3n2)c1 | i | i | i | i | i
COc1cccc(Nc2nc(CN3CCOCC3)nc3sc4c(c23)CCCC4)c1 | i | i | 96 | nt | i
Cc1cc(C)nc(NS(=O)(=O)c2ccc(NS(=O)(=O)c3ccccc3)cc2)n1 | i | i | nt | nt | i
COC(=O)c1ccc(NC(=O)c2ccc[n+]([O-])c2)cc1 | i | nt | i | nt | nt
CCCn1c(N)c(N(CCOC)C(=O)c2ccc(F)cc2F)c(=O)[nH]c1=O | i | nt | i | nt | nt
Cc1ccc(C(=O)N/C(=C\c2ccc(-c3ccccc3[N+](=O)[O-])o2)C(=O)NCCN(C)C)cc1 | i | i | i | 57.2 | i
CCCCC(=O)Nc1nc(C)c(-c2csc(Nc3cc(OC)ccc3OC)n2)s1 | i | 83.0 | i | nt | i
CCc1cc2cc(C)c(C)cc2nc1SCC(=O)NNC(=O)c1ccco1 | i | 75 | i | nt | i
O=S(=O)(c1ccccc1)c1cnc(-c2ccccc2)nc1N1CCCC1 | i | 85.2 | i | i | i
CCCCCCCCN1C(=O)[C@@H](CC(=O)NCc2cccc3ccccc23)C[C@@]2(C(=O)OC)C1=C[C@H](C(C)C)O[C@@H]2C1CC1 | i | nt | nt | nt | nt
Cc1ccc(C(=O)Nc2cccc(C(F)(F)F)c2)cc1NC(=O)c1c[nH]c2cc(C(F)(F)F)ccc2c1=O | i | i | i | i | i
SMILES | SMARCA2 activ | SR-BI HDL uptake | Vif imaging | H9c2 TAG inh | SR-BI uptake up
COc1ccc(/C=N/Nc2nc(-c3cccc(S(=O)(=O)N4CCCC4)c3)cs2)c(OC)c1 | i | 83.5 | i | nt | i
NC(=O)c1ncn([C@@H]2O[C@H](C(=O)N[C@H](Cc3c[nH]c4ccccc34)C(=O)NCC(=O)N3CCCCC3)[C@@H](O)[C@H]2O)n1 | i | nt | nt | nt | nt
CCCCCn1c(C)c(CC(=O)Nc2ccc(Oc3cccnc3)c(C)c2)c2ccccc21 | i | nt | nt | nt | nt
C[C@H](CO)N1C[C@H](C)[C@@H](CN(C)C(=O)Nc2ccc(N3CCN(C)CC3)cc2)OCc2cn(nn2)CCCC1=O | i | nt | nt | nt | nt
CCN(CC)c1ccc(/C=N/NC(=O)c2nnn(-c3nonc3N)c2C(C)C)c(O)c1 | i | 133 | i | nt | i
CCCN1C(=O)/C(=C/c2ccc(C)o2)SC1=Nc1ccc(OC)cc1 | i | i | i | nt | i
CC(=O)Nc1ccc(NC(=O)c2cc(-c3ccccc3)nc3ccccc23)cc1 | i | 75 | i | i | i
O=C(CCSc1nc2ccccc2s1)N/N=C/c1c(O)ccc2ccccc12 | i | 105 | i | nt | i
O=C(Nc1cc(Sc2ccccn2)cc([N+](=O)[O-])c1)c1ccc([N+](=O)[O-])cc1 | i | 90 | i | i | i
C=C1CCCC2OC(CC3=CC4/C(C)=C/CC(C)CC(/C=C(\C)C(O)C5CC(O)C(O)C(CCC(O)/C=C/C(C)=C/CCC6=NCCC(C3)C64C)O5)OC(=O)CC3OC(C(O)C1)C(O)C3O)CC(O)C2O (stereo unspecified) | i | nt | 118 | nt | nt
COc1ccc2nc(NC(=O)c3cc(C)oc3C)sc2c1 | i | 83 | i | i | i
Cc1ccc(C(=O)Nc2ccc(Br)c(C(F)(F)F)c2)cc1 | i | 72.1 | i | nt | i
CN1C[C@@H]2[C@@H]3C(=O)N(Cc4ccccc4)C(=O)[C@@H]3[C@](Cc3ccccc3)(C1=O)N2C(=O)c1ccc(C(F)(F)F)cc1 | i | i | i | i | i
COc1cc(NC(=O)C2=C(N3CCOCC3)/C(=C\c3ccc(N(C)C)cc3)CCC2)cc(OC)c1OC | i | 74 | i | nt | i
COc1ccc(OC)c(CCNC(=O)C(=O)Nc2ccc3nc4n(c(=O)c3c2)CCCCC4)c1 | i | 77 | i | i | i
OC(CNc1ccccc1)COc1ccc(OCC(O)CNc2ccccc2)cc1 (stereo unspecified) | i | 74 | i | i | i
CCCCCc1cc(=O)c2ccccc2o1 | i | i | i | i | i
CC(C)OC(=O)c1cc(C(=O)c2cc(F)ccc2O)coc1=N | i | i | i | nt | i
CNC(=S)NNC(=O)c1oc2nc(-c3ccccc3)cc(C)c2c1N | i | i | i | i | i
COc1ccc(/C=N\NC(=O)c2ccc(-c3ccccc3)cc2)c(OC)c1OC | i | 75 | nt | nt | nt
Oc1ccc2[nH]ccc2c1 | i | i | i | i | i
Cc1ccc(-n2c(SCC(=O)Nc3ccc(OCc4ccccc4)cc3)nnc2-c2ccco2)cc1 | i | nt | nt | nt | nt
CC1=CC(=C(C#N)c2nc3ccccc3s2)C=C(C)N1CC1CCCO1 (stereo unspecified) | i | 88 | i | i | i
CC(=O)c1c(C)[nH]c(C(=O)OCc2ccc(F)cc2Cl)c1C | i | i | i | i | i
CCCCc1c(-c2ccccc2OC)ncn1Cc1ccc(F)cc1F | i | nt | nt | nt | nt
SMILES | SMARCA2 activ | SR-BI HDL uptake | Vif imaging | H9c2 TAG inh | SR-BI uptake up
N#Cc1c(-c2ccc(Cl)cc2)n(O)c2ccccc12 | nt | i | i | i | i
O=C(N/N=C/c1ccc(OC(F)F)cc1)c1ccc(CSc2nc3ccccc3[nH]2)cc1 | i | 82 | i | i | i
CN=c1scc(-c2ccco2)n1/N=C/c1ccc(O)c(O)c1 | i | 73 | i | i | i
CC(C)C[C@H](NC(=O)c1ccccc1)C(=O)N1CCC[C@H]1C(=O)NCc1ccccc1 | i | nt | nt | nt | nt
CCOc1ccc(-n2cc(-c3ccccc3)c3c(N4CCOCC4)ncnc32)cc1 | i | 82 | i | i | i
CCN(CC)c1ccc(C(=O)N/N=C/c2ccccc2OC(F)F)cc1 | i | 86 | i | i | i
C[C@@H]1CCCN1c1cccc2c1S(=O)(=O)N1CC[C@H](C1)O2 | i | nt | nt | nt | nt
COc1ccccc1CNC(=O)c1ccc(Cl)c(NC2=NC3CS(=O)(=O)CC3S2)c1 (stereo unspecified) | i | i | 60 | i | i
O=C1c2ccccc2C(=Nc2ccccc2)C1c1cccc(Br)c1 (stereo unspecified) | i | 81.3 | nt | nt | i
